From ChEMBL document CHEMBL1157060, “Antiviral and anti-inflammatory metabolites from the soft coral Sinularia capillosa” (J Nat Prod, 2010)
Active and inactive are the calls of the source. The calls are words filed in the database; no cut-off is given here.

Tests used:
Klebsiella aerogenes = experiment: Antibacterial activity against Enterobacter aerogenes ATCC 13048 at 100 ug/ml after 24 hrs; assay type: functional, organism-based
P388 = experiment: Cytotoxicity against mouse P388 cells after 2 days by MTT assay; assay type: functional; conditions: for EC50: P388, 48 h, read-out: ED50 (the source's name)
Method in brief: (§1)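 The value reported is the ED50 against each tumour cell line. Mithramycin was run as positive control.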

A549 = experiment: Cytotoxicity against human A549 cells after 2 days by MTT assay; assay type: functional; method in brief: as §1
HT-29 = experiment: Cytotoxicity against human HT-29 cells after 2 days by MTT assay; assay type: functional; method in brief: as §1
Salmonella enterica = experiment: Antibacterial activity against Salmonella enteritidis ATCC 13076 at 100 ug/ml after 24 hrs; assay type: functional, organism-based; conditions: Salmonella enterica subsp. enterica serovar Enteritidis
Serratia marcescens = experiment: Antibacterial activity against Serratia marcescens ATCC 25419 at 100 ug/ml after 24 hrs; assay type: functional, organism-based
Shigella sonnei = experiment: Antibacterial activity against Shigella sonnei ATCC 11060 at 100 ug/ml after 24 hrs; assay type: functional, organism-based
Yersinia enterocolitica = experiment: Antibacterial activity against Yersinia enterocolitica ATCC 23715 at 100 ug/ml after 24 hrs; assay type: functional, organism-based
RAW264.7 [1] = experiment: Antiinflammatory activity in mouse RAW264.7 cells assessed as inhibition of LPS-stimulated COX2 expression at 10 uM after 16 hrs by Western blot analysis relative to control; assay type: functional
Method in brief: (§2)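 LPS-stimulated RAW 264.7 macrophages were treated with each compound at 10 µM. iNOS and COX-2 protein levels were measured by immunoblot, with β-actin also probed. Band intensity was expressed relative to the LPS-alone group, set at 100%. Data are mean ± SEM (n = 5), and significance versus LPS alone was set at P < 0.05. CAPE at 10 µM served as positive control.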

RAW264.7 [2] = experiment: Antiinflammatory activity in mouse RAW264.7 cells assessed as inhibition of LPS-stimulated iNOS expression at 10 uM after 16 hrs by Western blot analysis relative to control; assay type: functional; method in brief: as §2
Human betaherpesvirus 5 = experiment: Antiviral activity against HCMV assessed as protection from virus-induced cytopathogenicity after 7 days by coulter counter; assay type: functional, organism-based; conditions: Human betaherpesvirus 5, 168 h

For CC1(C)CC(O)C[C@@]2(C)OC(=O)C=C12 (stereo partly specified), the Activity (Klebsiella aerogenes) was “inactive”, the Activity (P388) was “inactive” and the Activity (A549) was “inactive”. The Activity (HT-29) was “inactive”, the Activity (Salmonella enterica) was “inactive” and the Activity (Serratia marcescens) was “inactive”. The Activity (Shigella sonnei) was “inactive”, the Activity (Yersinia enterocolitica) was “inactive” and the inhibition (RAW264.7 [1]) was “inactive”. The inhibition (RAW264.7 [2]) was “inactive”.
For C=C/C(C)=C/CCC(C)Cc1cc(C(=O)O)co1 (stereo unspecified), the Activity (Klebsiella aerogenes) was “inactive”, the Activity (P388) was “inactive” and the Activity (A549) was “inactive”. For the same compound, the Activity (HT-29) was “inactive”, the Activity (Salmonella enterica) was “inactive” and the Activity (Serratia marcescens) was “inactive”. For the same compound, the Activity (Shigella sonnei) was “inactive”, the Activity (Yersinia enterocolitica) was “inactive” and the inhibition (RAW264.7 [1]) was “inactive”. For the same compound, the inhibition (RAW264.7 [2]) was “inactive”.
With C=C1CC[C@H](C)/C(C)=C\[C@H]2[C@H]1CC[C@]2(C)O the Activity (Klebsiella aerogenes) was “inactive”, the Activity (P388) was “inactive” and the Activity (A549) was “inactive”. The Activity (HT-29) was “inactive”, the Activity (Salmonella enterica) was “inactive” and the Activity (Serratia marcescens) was “inactive”. The Activity (Shigella sonnei) was “inactive”, the Activity (Yersinia enterocolitica) was “inactive” and the inhibition (RAW264.7 [1]) was “inactive”. For the same compound, the inhibition (RAW264.7 [2]) was “inactive”.
For CC1=CC(=O)C(C/C=C(\C)CC/C=C(\C)Cc2cc(C)co2)=CC1=O, the Activity (Klebsiella aerogenes) was “inactive”, the Activity (P388) was “inactive” and the Activity (A549) was “inactive”. For the same compound, the Activity (HT-29) was “inactive”, the IC50 (Human betaherpesvirus 5) was 5.9 µM and the Activity (Salmonella enterica) was “inactive”. For the same compound, the Activity (Serratia marcescens) was “inactive”, the Activity (Shigella sonnei) was “inactive” and the Activity (Yersinia enterocolitica) was “inactive”.
In the case of CO[C@](C)(CC/C=C(\C)Cc1cc(C)co1)[C@@H]1Cc2cc(O)c(C)cc2O1 [CAPILLOBENZOFURANOL], the Activity (Klebsiella aerogenes) is reported as “inactive”, the Activity (P388) is reported as “inactive” and the Activity (A549) is reported as “inactive”. For the same compound, the Activity (HT-29) was “inactive”, the IC50 (Human betaherpesvirus 5) was 13.5 µM and the Activity (Salmonella enterica) was “inactive”. For the same compound, the Activity (Serratia marcescens) was “inactive”, the Activity (Shigella sonnei) was “inactive” and the Activity (Yersinia enterocolitica) was “inactive”. For the same compound, the inhibition (RAW264.7 [1]) was “inactive” and the inhibition (RAW264.7 [2]) was “inactive”.
CO[C@H](C(=O)[C@@H](O)[C@@H](C)O)[C@@H]1Cc2cc3cc(O[C@H]4C[C@@H](O[C@@H]5C[C@@H](O)[C@H](O)[C@@H](C)O5)[C@H](O)[C@@H](C)O4)c(C)c(O)c3c(O)c2C(=O)[C@H]1O[C@H]1C[C@@H](O[C@@H]2C[C@@H](O)[C@@H](O[C@@H]3C[C@](C)(O)[C@H](O)[C@@H](C)O3)[C@@H](C)O2)[C@H](O)[C@@H](C)O1 [PLICAMYCIN] gave an EC50 (P388) of 0.06 µM, an EC50 (A549; A549, 48 h, read-out: ED50 (the source's name)) of 70 nM and an EC50 (HT-29; HT-29, 48 h, read-out: ED50 (the source's name)) of 70 nM.
C/C(=C\Cc1cc(O)c(C)cc1O)CC/C=C(\C)Cc1cc(C)co1 was tested, and the Activity (Klebsiella aerogenes) was “inactive”, the Activity (P388) was “inactive” and the Activity (A549) was “inactive”. For the same compound, the Activity (HT-29) was “inactive”, the IC50 (Human betaherpesvirus 5) was 15 µM and the Activity (Salmonella enterica) was “inactive”. The Activity (Serratia marcescens) was “inactive”, the Activity (Shigella sonnei) was “inactive” and the Activity (Yersinia enterocolitica) was “inactive”. The inhibition (RAW264.7 [1]) was “inactive”.
For C=CC(=C)C(CCC(C)Cc1cc(C(=O)OC)co1)OC(C)=O (stereo unspecified), the Activity (Klebsiella aerogenes) was “inactive”, the Activity (P388) was “inactive” and the Activity (A549) was “inactive”. The Activity (HT-29) was “inactive”, the Activity (Salmonella enterica) was “inactive” and the Activity (Serratia marcescens) was “inactive”. For the same compound, the Activity (Shigella sonnei) was “inactive”, the Activity (Yersinia enterocolitica) was “inactive” and the inhibition (RAW264.7 [1]) was “inactive”. The inhibition (RAW264.7 [2]) was “inactive”.
With CC1=CC(=O)C(C/C=C(\C)CC/C=C(\C)CC/C=C(\C)CC[C@H](O)C(C)(C)O)=CC1=O [CAPILLOQUINONE] the Activity (Klebsiella aerogenes) was “inactive”, the EC50 (P388) was 9.8 µM and the Activity (A549) was “inactive”. For the same compound, the Activity (HT-29) was “inactive”, the Activity (Salmonella enterica) was “inactive” and the Activity (Serratia marcescens) was “inactive”. The Activity (Shigella sonnei) was “inactive”, the Activity (Yersinia enterocolitica) was “inactive” and the inhibition (RAW264.7 [1]) was “inactive”.
For C/C(=C\CC[C@]1(C)C=Cc2cc(O)c(C)cc2O1)Cc1cc(C)co1 [CAPILLOBENZOPYRANOL], the Activity (Klebsiella aerogenes) was “inactive”, the EC50 (P388) was 12.7 µM and the Activity (A549) was “inactive”. For the same compound, the Activity (HT-29) was “inactive”, the Activity (Salmonella enterica) was “inactive” and the Activity (Serratia marcescens) was “inactive”. For the same compound, the Activity (Shigella sonnei) was “inactive”, the Activity (Yersinia enterocolitica) was “inactive” and the inhibition (RAW264.7 [1]) was “inactive”.
